Measurements reported in ChEMBL document CHEMBL1129987, “Structure-based design of nonpeptidic HIV protease inhibitors: the sulfonamide-substituted cyclooctylpyramones” (J Med Chem, 1997).

Key:
[1] = test system: Human immunodeficiency virus 1; experiment: Antiviral activity in HIV-1 infected H9 cells; assay type: functional; conditions: Human immunodeficiency virus 1, H9; read-out: ED50 (the source's name)
Procedure, shortened: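 H9 cells infected with HIV-1 IIIB at MOI about 0.005, spun down (200g, 10 min), resuspended at 8 × 10^5 cells/mL in RPMI Complete and mixed with compound; final DMSO 0.1%, triplicate per concentration. After 5 days at 37 °C in 5% CO2, supernatant p24 antigen was measured by ELISA. ED50 is the drug amount that reduces p24 by 50% versus DMSO drug-free controls.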

[2] = Median cell culture toxic dose was evaluated against H9 cell line; assay type: ADME, cell-based; conditions: human, H9 cells; read-out: CCTD50
[3] = target: Human immunodeficiency virus type 1 protease (Human immunodeficiency virus 1, UniProt Q72874); experiment: Binding affinity against HIV-1 protease

Row | Compound | EC50 [1] | CC50 [2] | Ki [3]
1 | CC(C)CC(c1cccc(NS(=O)(=O)c2ccc(F)cc2)c1)c1c(O)c2c(oc1=O)CCCCCC2 (centres undefined) | > 10 µM | > 30 µM | 2.8 nM
2 | CCC(c1cccc(NS(=O)(=O)c2ccc(Cl)cc2)c1)c1c(O)c2c(oc1=O)CCCCCC2 (centres undefined) | 4.7 µM | > 30 µM | 3.5 nM
3 | CC(C)C(c1cccc(NS(=O)(=O)c2ccc(Cl)cc2)c1)c1c(O)c2c(oc1=O)CCCCCC2 (centres undefined) | > 10 µM | > 30 µM | 18 nM
4 | O=c1c2c(oc(O)c1C(c1cccc(NS(=O)(=O)c3cscn3)c1)C1CC1)CCCCCC2 (centres undefined) | > 3 µM | > 30 µM | 1.6 nM
5 | O=c1c2c(oc(O)c1[C@@H](c1cccc(NS(=O)(=O)c3cccc4cccnc34)c1)C1CC1)CCCCCC2 | 7.2 µM | > 30 µM | 0.9 nM
6 | CC(C)CC(c1cccc(NS(=O)(=O)c2cccc3cccnc23)c1)c1c(O)c2c(oc1=O)CCCCCC2 (centres undefined) | > 10 µM | > 30 µM | 3.3 nM
7 | Nc1cccc(S(=O)(=O)Nc2cccc(C(c3c(O)c4c(oc3=O)CCCCCC4)C3CC3)c2)c1 (centres undefined) | 6.3 µM | > 30 µM | 2.3 nM
8 | N#Cc1cccc(S(=O)(=O)Nc2cccc(C(c3c(O)oc4c(c3=O)CCCCCC4)C3CC3)c2)c1 (centres undefined) | > 3 µM | > 30 µM | 0.6 nM
9 | CC(C)C(c1cccc(NS(=O)(=O)c2cn(C)cn2)c1)c1c(O)c2c(oc1=O)CCCCCC2 (centres undefined) | 2.5 µM | > 30 µM | 0.5 nM
10 | CCCCS(=O)(=O)Nc1cccc(C(c2c(O)c3c(oc2=O)CCCCCC3)C2CC2)c1 (centres undefined) |  |  | 4.6 nM
11 | O=c1c2c(oc(O)c1C(c1cccc(NS(=O)(=O)c3c(Cl)cccc3Cl)c1)C1CC1)CCCCCC2 (centres undefined) |  | > 30 µM | > 200 nM
12 | CCCCC(c1cccc(NS(=O)(=O)c2ccc(F)cc2)c1)c1c(O)c2c(oc1=O)CCCCCC2 (centres undefined) | > 10 µM | > 30 µM | 6.1 nM
13 | O=c1c2c(oc(O)c1C(c1cccc(NS(=O)(=O)c3ccc(C(F)(F)F)c(C(F)(F)F)c3)c1)C1CC1)CCCCCC2 (centres undefined) |  | > 30 µM | 47 nM
14 | [N-]=[N+]=Nc1ccc(S(=O)(=O)Nc2cccc(C(c3c(O)oc4c(c3=O)CCCCCC4)C3CC3)c2)cc1 (centres undefined) | 1.7 µM | > 30 µM | 2.6 nM
15 | CC(C)S(=O)(=O)Nc1cccc(C(c2c(O)c3c(oc2=O)CCCCCC3)C2CC2)c1 (centres undefined) |  |  | 33 nM
16 | CC(C)C(c1cccc(NS(=O)(=O)c2cccnc2)c1)c1c(O)c2c(oc1=O)CCCCCC2 (centres undefined) | > 10 µM | > 30 µM | 
17 | O=c1c2c(oc(O)c1C(c1cccc(NS(=O)(=O)c3ccc4ccccc4n3)c1)C1CC1)CCCCCC2 (centres undefined) | 5.4 µM | > 30 µM | 0.4 nM

Row | Compound | EC50 [1] | CC50 [2] | Ki [3]
18 | Nc1ccc(S(=O)(=O)Nc2cccc(C(c3c(O)c4c(oc3=O)CCCCCC4)C3CC3)c2)cc1 (centres undefined) |  | > 30 µM | 6.9 nM
19 | CCCC(c1cccc(NS(=O)(=O)c2cn(C)cn2)c1)c1c(O)c2c(oc1=O)CCCCCC2 (centres undefined) | 2.5 µM | > 30 µM | 0.1 nM
20 | Cc1ccccc1S(=O)(=O)Nc1cccc(C(c2c(O)c3c(oc2=O)CCCCCC3)C2CC2)c1 (centres undefined) |  | > 30 µM | 9.3 nM
21 | O=c1c2c(oc(O)c1C(c1cccc(NS(=O)(=O)c3cc(Cl)cc(Cl)c3)c1)C1CC1)CCCCCC2 (centres undefined) | > 10 µM | > 30 µM | 6.9 nM
22 | O=c1c2c(oc(O)c1C(c1cccc(NS(=O)(=O)c3ccc([N+](=O)[O-])cc3)c1)C1CC1)CCCCCC2 (centres undefined) | 3.1 µM | > 30 µM | 2.7 nM
23 | CCCC(c1cccc(NS(=O)(=O)c2ccc(F)cc2)c1)c1c(O)c2c(oc1=O)CCCCCC2 (centres undefined) | 6.3 µM | > 30 µM | 2.1 nM
24 | CC(C)CC(c1cccc(NS(=O)(=O)c2cccnc2)c1)c1c(O)c2c(oc1=O)CCCCCC2 (centres undefined) | > 10 µM | > 30 µM | 9.3 nM
25 | O=c1c2c(oc(O)c1C(c1cccc(NS(=O)(=O)C3CCCCC3)c1)C1CC1)CCCCCC2 (centres undefined) |  |  | 3.6 nM
26 | C=CS(=O)(=O)Nc1cccc(C(c2c(O)oc3c(c2=O)CCCCCC3)C2CC2)c1 (centres undefined) |  |  | 18 nM
27 | O=c1c2c(oc(O)c1C(c1cccc(NS(=O)(=O)c3cccc4cccnc34)c1)C1CC1)CCCCCC2 (centres undefined) | 1.4 µM | 82 µM | 1.9 nM
28 | O=c1c2c(oc(O)c1C(c1cccc(NS(=O)(=O)c3ccccc3)c1)C1CC1)CCCCCC2 (centres undefined) | 5.5 µM | > 30 µM | 
29 | O=C(O)c1cccc(S(=O)(=O)Nc2cccc(C(c3c(O)c4c(oc3=O)CCCCCC4)C3CC3)c2)c1 (centres undefined) | > 10 µM | > 30 µM | 4.5 nM
30 | CCc1ccc(S(=O)(=O)Nc2cccc(C(c3c(O)c4c(oc3=O)CCCCCC4)C3CC3)c2)cc1 (centres undefined) |  | > 30 µM | 5 nM
31 | O=c1c2c(oc(O)c1C(c1cccc(NS(=O)(=O)c3ccc(I)cc3)c1)C1CC1)CCCCCC2 (centres undefined) | 5.3 µM | > 30 µM | 3.1 nM
32 | O=c1c2c(oc(O)c1C(c1cccc(NS(=O)(=O)c3cccc(C(F)(F)F)c3)c1)C1CC1)CCCCCC2 (centres undefined) | 3.8 µM | > 30 µM | 3 nM
33 | O=c1c2c(oc(O)c1C(c1cccc(NS(=O)(=O)c3ccc4ccccc4c3)c1)C1CC1)CCCCCC2 (centres undefined) | 3.4 µM | > 30 µM | 4.1 nM
